Measurements from ChEMBL document CHEMBL1156809, “Synthesis and anticonvulsant activities of (R)-N-(4'-substituted)benzyl 2-acetamido-3-methoxypropionamides” (J Med Chem, 2010).
The source made the active and inactive calls. The calls are words filed in the database; no cut-off is given here.

What was measured:
[1] = tested on: Mus musculus; experiment: Anticonvulsant activity against subcutaneous metrazole-induced seizures in albino CF1 mouse at 300 mg/kg, ip after 0.5 hrs; type: functional, organism-based; parameters: dose 300 mg/kg
Method in brief: (§1)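 Subcutaneous Metrazol seizure test under the NINDS ASP, using ip dosing to mice, typically at 300 mg/kg. Protection was assessed at 0.5 and 4 h.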

[2] = tested on: Rattus norvegicus; experiment: Anticonvulsant activity against subcutaneous metrazole-induced seizures in albino Sprague-Dawley rat at 300 mg/kg, ip after 4 hrs; type: functional, organism-based; parameters: dose 300 mg/kg
[3] = Behavioral toxicity in po dosed albino Sprague-Dawley rat; type: organism-based; details: in vivo
Method in brief: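 Behavioral toxicity was recorded as observed effects in rats after oral administration, within the NINDS ASP screen.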

[4] = tested on: Mus musculus; experiment: Protective index, ratio of TD50 for ip dosed albino CF1 mouse to ED50 for ip dosed albino CF1 mouse; type: functional
Method in brief: (§2)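 Protective index was calculated as TD50/ED50 for the same species and route: mouse ip (rotorod TD50, MES ED50) and rat po.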

[5] = tested on: Mus musculus; experiment: Anticonvulsant activity against subcutaneous metrazole-induced seizures in albino CF1 mouse at 300 mg/kg, ip after 4 hrs; type: functional, organism-based; parameters: dose 300 mg/kg; method in brief: as §1
[6] = tested on: Rattus norvegicus; experiment: Protective index, ratio of TD50 for po dosed albino Sprague-Dawley rat to ED50 for po dosed albino Sprague-Dawley rat; type: functional; method in brief: as §2
[7] = tested on: Rattus norvegicus; experiment: Anticonvulsant activity against subcutaneous metrazole-induced seizures in albino Sprague-Dawley rat at 300 mg/kg, ip after 0.5 hrs; type: functional, organism-based; parameters: dose 300 mg/kg
[8] = tested on: Mus musculus; experiment: Anticonvulsant activity in ip dosed albino CF1 mouse seizure model assessed as protection against hind limb extension by MES test; type: functional; details: albino CF1, Hindlimb
Method in brief: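 Maximal electroshock seizure test run by the NINDS ASP (Stables and Kupferberg procedures). Compounds were given intraperitoneally to mice, and the ED50 for seizure protection is reported in mg/kg.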

[9] = Neurological toxicity in ip dosed albino CF1 mouse assessed as neurological impairment by rotarod test; type: organism-based; details: in vivo
Method in brief: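 Neurological impairment was measured with the rotorod test in mice dosed intraperitoneally. The median dose (TD50, mg/kg) was determined only for compounds with significant MES activity.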

[10] = tested on: Rattus norvegicus; experiment: Anticonvulsant activity in po dosed albino Sprague-Dawley rat seizure model assessed as protection against hind limb extension by MES test; type: functional; details: Hindlimb
Method in brief: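 MES seizure protection was tested in Sprague Dawley rats dosed orally, through the NINDS ASP. The ED50 is expressed in mg/kg.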

[11] = tested on: Rattus norvegicus; experiment: Anticonvulsant activity against in ip dosed albino Sprague-Dawley rat hippocampal kindled seizure model assessed as after-discharge duration after 0.5 hrs; type: functional, Hippocampus
Method in brief: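 Rats were given compounds intraperitoneally in the rapid hippocampal kindling model under the NINDS ASP. Racine seizure score and after-discharge duration (sec) were recorded before and after dosing. Where determined, ED50 (mg/kg) is given with an interval.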

Row | SMILES | Activity [1] | Activity [2] | TD50 [3] | PI [4] | Activity [5] | PI [6] | Activity [7] | ED50 [8] | TD50 [9] | ED50 [10] | Time [11]
1 | COC[C@@H](NC(C)=O)C(=O)NCc1ccc(F)cc1 | inactive | inactive | 125 mg/kg | 6.7 | inactive | >48 | inactive | – | – | – | –
2 | COC[C@@H](NC(C)=O)C(=O)NCc1ccc(C#N)cc1 | inactive | inactive | > 30 mg/kg | >3.3 | inactive | – | inactive | 150 mg/kg | > 500 mg/kg | > 30 mg/kg | –
3 | COC[C@@H](NC(C)=O)C(=O)NCc1ccccc1F | inactive | inactive | > 30 mg/kg | – | inactive | >2.7 | inactive | 10 mg/kg | 100 mg/kg | 11 mg/kg | –
4 | O=C1NC(=O)C(c2ccccc2)(c2ccccc2)N1 [PHENYTOIN] | inactive | inactive | – | – | inactive | – | inactive | – | – | – | 51 s
5 | COC[C@@H](NC(C)=O)C(=O)NCc1cccc(F)c1 | inactive | inactive | > 400 mg/kg | 6.7 | inactive | >58 | inactive | – | – | – | –
6 | C#Cc1ccc(CNC(=O)[C@@H](COC)NC(C)=O)cc1 | inactive | inactive | > 250 mg/kg | – | inactive | >74 | inactive | 3 mg/kg | – | 3.4 mg/kg | –
7 | C=Cc1ccc(CNC(=O)[C@@H](COC)NC(C)=O)cc1 | inactive | inactive | – | 4.6 | inactive | >20 | inactive | 3.5 mg/kg | 16 mg/kg | 7.6 mg/kg | 0 s
8 | COC[C@@H](NC(C)=O)C(=O)NCc1ccccc1OC(F)(F)F | inactive | inactive | > 500 mg/kg | – | inactive | >22 | inactive | 30 mg/kg | 100 mg/kg | 23 mg/kg | –
9 | COC[C@@H](NC(C)=O)C(=O)NCc1ccccc1 [LACOSAMIDE] | inactive | inactive | > 500 mg/kg | 6 | inactive | >130 | inactive | – | – | – | 0 s
10 | COC[C@@H](NC(C)=O)C(=O)NCc1ccc(Br)cc1 | inactive | inactive | 300 mg/kg | 3.5 | inactive | 61 | inactive | 8.7 mg/kg | 30 mg/kg | 4.9 mg/kg | –
11 | COC[C@@H](NC(C)=O)C(=O)NCc1ccc(-c2ccccc2)cc1 | inactive | inactive | 49 mg/kg | – | inactive | >25 | inactive | 8 mg/kg | 11 mg/kg | 2 mg/kg | –
12 | COC[C@@H](NC(C)=O)C(=O)NCc1ccc(OC(F)(F)F)cc1 | inactive | inactive | 63 mg/kg | 3.6 | inactive | 37 | inactive | 3.6 mg/kg | 13 mg/kg | 1.7 mg/kg | –
13 | COCCCc1ccc(CNC(=O)[C@@H](COC)NC(C)=O)cc1 | inactive | inactive | > 500 mg/kg | 3.1 | inactive | >32 | inactive | 20 mg/kg | 62 mg/kg | – | 21 s
14 | COC[C@@H](NC(C)=O)C(=O)NCc1ccc(Cl)cc1 | inactive | inactive | > 200 mg/kg | 5.6 | inactive | >200 | inactive | 5 mg/kg | 28 mg/kg | 1 mg/kg | 2 s
15 | COC[C@@H](NC(C)=O)C(=O)NCc1ccc(C)cc1 | inactive | inactive | > 500 mg/kg | 3 | inactive | >62 | inactive | 11 mg/kg | 31 mg/kg | 8.1 mg/kg | –
16 | COC[C@@H](NC(C)=O)C(=O)NCc1ccc(OC)cc1 | inactive | inactive | > 500 mg/kg | – | inactive | >18 | inactive | 30 mg/kg | 100 mg/kg | 28 mg/kg | –
17 | CCCc1ccc(CNC(=O)[C@@H](COC)NC(C)=O)cc1 | inactive | inactive | > 30 mg/kg | 1.5 | inactive | – | inactive | 8.5 mg/kg | 13 mg/kg | < 30 mg/kg | –
18 | CCc1ccc(CNC(=O)[C@@H](COC)NC(C)=O)cc1 | inactive | inactive | > 250 mg/kg | – | inactive | >14 | inactive | 10 mg/kg | 30 mg/kg | 18 mg/kg | –
19 | COC[C@@H](NC(C)=O)C(=O)NCc1ccc(C(F)(F)F)cc1 | inactive | inactive | > 280 mg/kg | – | inactive | >57 | inactive | 10 mg/kg | 100 mg/kg | 4.9 mg/kg | –
20 | COCC#Cc1ccc(CNC(=O)[C@@H](COC)NC(C)=O)cc1 | inactive | inactive | 100 mg/kg | 1.5 | inactive | 5.5 | inactive | 10 mg/kg | 15 mg/kg | 18 mg/kg | –
